Results published in paper PMC4503318 (Chemistry & biology, 2015).
Where two headings read alike, the source gives them in different places.

Experiments:
[1] = target: HsLysRS (Homo sapiens, UniProt Q15046); experiment: Thermal shift assay, HsLysRS; assay type: binding
[2] = target: Pf-like human LysRS (Homo sapiens, UniProt Q15046, P300T/Q321V/T337S); experiment: Thermal shift assay, Pf-like human LysRS; assay type: binding
In short: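 Pf-like human LysRS (residues 70-584) was co-expressed in E. coli BL21(DE3) with His-tagged AIMP2/p38 1-36 and purified by Ni affinity and gel filtration. A 2× mix held 4 μM protein in Tris-HCl pH 8.0/NaCl/DTT, plus 40 μM test compound, 1 mM lysine, 40 μM ATP or 2 mM CaCl2. It sat 30 min at room temperature, then was chilled and mixed 1:1 with dye. Fluorescence was read during heating from 10 to 90 °C at 1 °C/min, averaging 8 curves. Tm was fitted by Levenberg-Marquardt. Kd was extrapolated to 25 °C, assuming 62760 J/mol binding enthalpy. Kd was not determined for negative ΔTm.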

[3] = target: T1, PfLysRS (Plasmodium falciparum, UniProt Q8IDJ8); experiment: Thermal shift assay, PfLysRS; assay type: binding, P. falciparum
[4] = test system: yeast LysRS Q324V and T340S; conditions: Q324V and T340S mutations of yeast LysRS; ref Hoepfner et al., 2012; cited from earlier work
[5] = test system: human cells; conditions: ref Hoepfner et al., 2012; cited from earlier work
[6] = test system: Colletotrichum acutatum; conditions: CP at 30 μM; ref Wang et al., 2013; cited from earlier work
[7] = test system: Colletotrichum gloeosporioides; conditions: CP at 30 μM; ref Wang et al., 2013; cited from earlier work
[8] = target: T1, PfLysRS; conditions: yeast-growth-based assay; ref Hoepfner et al., 2012; cited from earlier work
[9] = test system: E. coli; conditions: up to 100 μg/ml CP; ref Anke, 1979; cited from earlier work
[10] = test system: Colletotrichum fragariae; conditions: CP at 30 μM; ref Wang et al., 2013; cited from earlier work
[11] = test system: blood- and liver- stage Plasmodium falciparum parasite forms; conditions: Plasmodium parasites compared to mammalian cells; ref Hoepfner et al., 2012; cited from earlier work
[12] = test system: Phomopsis viticola; conditions: CP at 30 μM; ref Wang et al., 2013; cited from earlier work
[13] = test system: IleRS; conditions: ref Hughes and Mellows, 1980; cited from earlier work
[14] = HsLysRS, ligand alone (no lysine co-ligand for ATP/CP)
[15] = Pf-like human LysRS, ligand alone (no lysine co-ligand for ATP/CP)
[16] = Pf-like human LysRS, with lysine
[17] = PfLysRS, ligand alone (no lysine co-ligand), estimated from ΔTm, 25°C

Pf-like human LysRS, sequence (Q15046 70-584 P300T/Q321V/T337S): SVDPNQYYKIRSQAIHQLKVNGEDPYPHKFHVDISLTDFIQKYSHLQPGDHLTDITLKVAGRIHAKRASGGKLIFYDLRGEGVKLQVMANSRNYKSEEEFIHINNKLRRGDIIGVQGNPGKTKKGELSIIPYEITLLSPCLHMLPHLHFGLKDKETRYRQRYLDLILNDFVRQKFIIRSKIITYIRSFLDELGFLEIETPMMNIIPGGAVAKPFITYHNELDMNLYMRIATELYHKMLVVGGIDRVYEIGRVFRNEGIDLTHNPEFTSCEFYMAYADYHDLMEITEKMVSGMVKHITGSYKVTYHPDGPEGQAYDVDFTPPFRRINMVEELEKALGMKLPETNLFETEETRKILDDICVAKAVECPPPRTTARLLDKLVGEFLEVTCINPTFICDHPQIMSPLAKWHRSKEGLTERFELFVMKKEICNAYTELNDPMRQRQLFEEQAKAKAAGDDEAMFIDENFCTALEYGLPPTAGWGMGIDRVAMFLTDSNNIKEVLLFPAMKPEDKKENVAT
Pf-like human LysRS, sequence (Q13155 1-36 partner limits assumed): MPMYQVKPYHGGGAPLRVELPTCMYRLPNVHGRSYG
HsLysRS, sequence (Q15046 70-584): as the sequence (Q15046 70-584 P300T/Q321V/T337S) above, with T231P, V252Q, S268T counted along it
HsLysRS, sequence (Q13155 1-36 partner limits assumed): as the sequence (Q13155 1-36 partner limits assumed) above

Nc1ncnc2c1ncn2[C@@H]1O[C@H](COP(=O)(O)OP(=O)(O)OP(=O)(O)O)[C@@H](O)[C@H]1O [ATP]
ΔTm [1, 14]: -0.2 °C
ΔTm ([1]; HsLysRS, with lysine): 0.9 °C
Kd ([1]; HsLysRS, with lysine, estimated from ΔTm, 25°C): 2800 nM
ΔTm [2, 15]: -0.9 °C
ΔTm [2, 16]: 0.9 °C
Kd ([2]; Pf-like human LysRS, with lysine, estimated from ΔTm, 25°C): 2200 nM
ΔTm ([3]; PfLysRS, with lysine): 0.6 °C

C[C@H]1CCC[C@H](C[C@H]2Cc3cc(O)cc(O)c3C(=O)O2)O1 [CP, cladosporin]
increase of sensitivity for CP inhibition [4]: 40 fold
effect on the growth of human cells [5]: little effect
inhibition of growth [6]: over 80%
Kd [1]: 3300 nM
stabilization effect (melting temperature) ([1]; HsLysRS, CP even with the presence of lysine): < 2 °C
ΔTm [1, 14]: -0.8 °C
ΔTm ([1]; HsLysRS, with lysine): 0.3 °C
inhibition of growth [7]: over 80%
Kd [2]: 2100 nM
stabilization effect (melting temperature) ([2]; Pf-like human LysRS, CP even with the presence of lysine): < 2 °C
ΔTm [2, 15]: -1.1 °C
ΔTm [2, 16]: 1.0 °C
potency against PfLysRS relative to HsLysRS or yeast LysRS [8]: 1000 fold
effect on growth of E. coli [9]: not affected
inhibition of growth [10]: over 80%
selectivity index (IC50/CC50) [11]: > 111
inhibition of growth [12]: over 80%
Kd ([3]; PfLysRS, K-CP (with lysine)): ~2.4 nM
Kd [3, 17]: 1500 nM
Kd ([3]; PfLysRS, with lysine, estimated from ΔTm, 25°C): 2.4 nM
binding affinity tighter than in HsLysRS ([3]; PfLysRS vs HsLysRS, with lysine): 1375 fold
stabilization by CP together with lysine relative to CP-alone ([3]; PfLysRS, 17.1 °C vs 2.4 °C): 7 fold
stabilization effect with non-cognate amino acids ([3]; PfLysRS, CP, lysine replaced with any of the other 19 non-cognate amino acids): did not yield stabilization effect
increase of binding affinity by the presence of lysine ([3]; PfLysRS, Kd with lysine vs no lysine): 625 fold
ΔTm at 40 µM ([3]; read-out: ΔTm): 2.4 °C

NCCCC[C@H](N)C(=O)O [Lysine, L-lysine]
Kd [1]: 84900 nM
ΔTm [1]: 0.1 °C
ΔTm [2, 15]: -0.2 °C
Kd [3, 17]: 34100 nM
ΔTm at 1000 µM ([3]; read-out: ΔTm): 2.7 °C

C/C(=C\C(=O)OCCCCCCCCC(=O)O)C[C@@H]1OC[C@H](C[C@@H]2O[C@H]2[C@@H](C)[C@H](C)O)[C@@H](O)[C@H]1O [mupirocin]
selectivity for pathogenic over mammalian IleRS [13]: about 8000 fold
